Assay results published in ChEMBL document CHEMBL5252537, “Usnic Acid Benzylidene Analogues as Potent Mechanistic Target of Rapamycin Inhibitors for the Control of Breast Malignancies” (J Nat Prod, 2017).
Active and inactive are the calls of the source. No cut-off for these calls is given here.

Experiments:
[1] = Toxicity in athymic nude mouse xenografted with human MDA-MB-231/GFP cells at 10 mg/kg, ip measured after 34 days post inoculation; conditions: in vivo, 816 h
MDA-MB-231 [2] = test: Antimigratory activity in human MDA-MB-231 cells assessed as inhibition of cell migration after 23 hrs by scratch wound healing assay; assay type: functional, cell-based
In short: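 Cells seeded at 1 × 10^5/well and grown to a confluent monolayer, then scratched with a 200 μL pipet tip. Held 5 h in serum-free medium, then given medium with HGF (100 ng/mL) plus compound or DMSO. Norstictic acid (15 μM) was the positive control. Wound width photographed at 0 h and followed up to 24 h; cells MeOH-fixed. Percent migration from wound thickness versus DMSO wells; IC50 calculated.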

[3] = Toxicity in athymic nude mouse xenografted with human MCF7 cells at 10 mg/kg, ip measured after 75 days post inoculation; conditions: in vivo, 1800 h
mTORC2 (Homo sapiens) = mTORC2 (Homo sapiens) (UniProt P42345+Q6R327+Q9BVC4+Q9BPZ7); test: Inhibition of mTORC2 in human MDA-MB-231 cells assessed as reduction in Akt phosphorylation at Ser473 residue at 0.25 to 0.5 uM by Western blot analysis; assay type: cell-based; conditions: dose 0.25-0.5 µM
In short: (§1)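 Cells seeded at 5 × 10^5 per 100 mm dish and allowed to attach overnight. Treated with compound or DMSO for 72 h (HGF 100 ng/mL added for MDA-MB-231). Lysed in RIPA buffer with protease inhibitors. 30 μg protein run on SDS-PAGE, transferred to PVDF, blocked in 5% BSA/TBST. Primary antibodies overnight at 4 °C, HRP secondary antibodies, chemiluminescent detection.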

MDA-MB-231 [4] = test: Induction of autophagy in human MDA-MB-231 cells assessed as increase in beclin-1 level at 0.4 to 0.8 uM by Western blotting analysis; assay type: functional, cell-based; conditions: dose 0.4-0.8 µM
In short: as §1

MDA-MB-231 [5] = test: Antitumor activity against human MDA-MB-231/GFP cells xenografted in athymic nude mouse assessed as inhibition of tumor growth at 10 mg/kg, ip administered for 3 weeks; set-up: scale not given: the % may be the effect or the level left
[6] = target: Serine/threonine-protein kinase mTOR (Homo sapiens) (UniProt P42345); test: Inhibition of mTOR in human MDA-MB-231 cells assessed as reduction in phosphorylated 4E-BP1 level at 0.25 to 0.5 uM by Western blot analysis; assay type: cell-based; conditions: dose 0.25-0.5 µM
In short: as §1

MCF7 [7] = test: Induction of autophagy in human MCF7 cells assessed as autophagic vacuoles by microscopic analysis; assay type: functional, cell-based
In short: (§2)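 Cells of each line treated with compound and examined by light microscopy for autophagic vacuoles, compared with control cells.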

MCF7 [8] = test: Inhibition of colony formation in human MCF7 cells at 0.2 uM incubated for 8 days by inverted phase contrast microscopic analysis; assay type: functional; conditions: MCF7, 192 h, time 8 day
In short: (§3)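 Soft agar assay: 5 × 10^3 MCF-7 cells per well in a cell/agar matrix layered over a base agar layer. Overlaid with 10% serum medium containing 0.2 or 0.6 μM compound, or DMSO. Colonies photographed under inverted phase-contrast microscopy after 8 days. Matrix then solubilized, MTT added (4 h, 37 °C), detergent added, A570 read. Growth normalized to DMSO.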

MCF7 [9] = test: Inhibition of colony formation in human MCF7 cells at 0.6 uM incubated for 8 days by inverted phase contrast microscopic analysis; assay type: functional; conditions: MCF7, 192 h, time 8 day
In short: as §3

[10] = Toxicity in athymic nude mouse xenografted with human MCF7 cells assessed as reduction in body weight at 10 mg/kg, ip measured after 75 days post inoculation; conditions: in vivo, 1800 h
T47D [11] = test: Antiproliferative activity against human T47D cells incubated for 72 hrs by MTT assay; assay type: functional, cell-based
In short: (§4)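 Cells seeded at 5 × 10^3/well and allowed to attach overnight, then washed with PBS. Compound diluted from 10 mM DMSO stock into medium (100 ng/mL HGF added for c-Met-expressing cells), in triplicate, 72 h at 37 °C. MTT added for 4 h, formazan dissolved in DMSO, absorbance read at 570 nm. Cell numbers taken from a standard curve; IC50 calculated.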

MDA-MB-231 [12] = test: Induction of autophagy in human MDA-MB-231 cells assessed as autophagic vacuoles by microscopic analysis; assay type: functional, cell-based
In short: as §2

[13] = target: Serine/threonine-protein kinase mTOR (Homo sapiens) (UniProt P42345); test: Inhibition of mTOR in human […] cells assessed as reduction in p-S6K level at 0.25 to 0.5 uM by Western blot analysis; assay type: cell-based; conditions: MCF7, dose 0.25-0.5 µM
In short: as §1

[14] = target: Serine/threonine-protein kinase mTOR (Homo sapiens) (UniProt P42345); test: In vivo inhibition of mTOR in human MCF7 cells xenografted in athymic nude mouse assessed as downregulation of phosphorylated 4E-BP1 level at 10 mg/kg, ip
[15] = target: Serine/threonine-protein kinase mTOR (Homo sapiens) (UniProt P42345); test: Inhibition of mTOR in human […] cells assessed as reduction in phosphorylated 4E-BP1 level at 0.25 to 0.5 uM by Western blot analysis; assay type: cell-based; conditions: MCF7, dose 0.25-0.5 µM
In short: as §1

BT-474 [16] = test: Antiproliferative activity against human BT-474 cells incubated for 72 hrs by MTT assay; assay type: functional, cell-based; conditions: BT-474, 72 h
In short: as §4

[17] = target: Serine/threonine-protein kinase mTOR (Homo sapiens) (UniProt P42345); test: In vivo inhibition of mTOR in human MDA-MB-231/GFP cells xenografted in athymic nude mouse assessed as downregulation of phosphorylated 4E-BP1 level at 10 mg/kg, ip
MCF7 [18] = test: Antitumor activity against human MCF7 cells xenografted in athymic nude mouse assessed as reduction in mean tumor volume at 10 mg/kg, ip measured after 75 days post inoculation (reference value: 1093 +/- 185 mm3); conditions: time 75 day
MDA-MB-468 = test: Antiproliferative activity against human MDA-MB-468 cells incubated for 72 hrs by MTT assay; assay type: functional, cell-based; conditions: MDA-MB-468, 72 h
In short: as §4

MDA-MB-231 [19] = test: Induction of autophagy in human MDA-MB-231 cells assessed as increase in LC3 level at 0.4 to 0.8 uM by Western blotting analysis; assay type: functional, cell-based; conditions: dose 0.4-0.8 µM
In short: as §1

SK-BR-3 = test: Antiproliferative activity against human SK-BR-3 cells incubated for 72 hrs by MTT assay; assay type: functional, cell-based; conditions: SK-BR-3, 72 h
In short: as §4

BT-474 [20] = test: Induction of autophagy in human BT-474 cells assessed as autophagic vacuoles by microscopic analysis; assay type: functional, cell-based
In short: as §2

T47D [21] = test: Induction of autophagy in human T47D cells assessed as autophagic vacuoles by microscopic analysis; assay type: functional, cell-based
In short: as §2

[22] = Toxicity in athymic nude mouse xenografted with human MDA-MB-231/GFP cells assessed as reduction in body weight at 10 mg/kg, ip measured after 34 days post inoculation; conditions: in vivo, 816 h
MCF7 [23] = test: Induction of autophagy in human MCF7 cells assessed as increase in beclin-1 level at 0.4 to 0.8 uM by Western blotting analysis; assay type: functional, cell-based; conditions: dose 0.4-0.8 µM
In short: as §1

CC(=O)C1=C(O)C=C2Oc3c(C(=O)/C=C/c4ccc(OC(F)(F)F)cc4)c(O)c(C)c(O)c3[C@]2(C)C1=O
Activity [1]: Non-Toxic
Activity (MDA-MB-231 [2]): Dose-Dependent Effect
IC50 (MDA-MB-231 [2]; MDA-MB-231, 23 h): 510 nM
Activity [3]: Non-Toxic
inhibition (mTORC2 (Homo sapiens)): Active
Activity (MDA-MB-231 [4]): Active
Activity (MDA-MB-231 [5]): 62.3%
inhibition [6]: Active
Activity (MCF7 [7]): Active
inhibition at 0.2 µM (MCF7 [8]): 22.9%
inhibition at 0.6 µM (MCF7 [9]): 75.3%
Activity [10]: Non-Toxic
IC50 (T47D [11]): 330 nM
Activity (MDA-MB-231 [12]): Active
inhibition [13]: Active
inhibition [14]: Active
inhibition [15]: Active
IC50 (BT-474 [16]): 390 nM
inhibition [17]: Active
Activity (MCF7 [18]): 385 mm3
IC50 (MDA-MB-468): 350 nM
Activity (MDA-MB-231 [19]): Active
IC50 (SK-BR-3): 400 nM
Activity (BT-474 [20]): Active
Activity (T47D [21]): Active
Activity [22]: Non-Toxic
Activity (MCF7 [23]): Active
